Measured values reported in ChEMBL document CHEMBL3822382 (Eur J Med Chem, 2016).
The source made the active and inactive calls. No cut-off for these calls is given here.

Experiments:
[1] = Growth inhibition of human MCF7/Topo cells after 24 hrs by MTT assay; type: functional, cell-based
Method in brief: (§1)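 Cells seeded at 5000/well (Ea.hy926 10,000/well) and exposed for 24 h to dilution series of 100 µM–5 pM, with DMSO as solvent control. MTT (0.5 mg/mL final) for 2 h. Formazan dissolved in SDS/acetic acid/DMSO and read at 570 nm against a 630 nm background. Viability taken relative to DMSO controls; IC50 from dose–response curves, mean of four independent experiments.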

[2] = Growth inhibition of human 518A2 cells after 72 hrs by MTT assay; type: functional, cell-based; details: 518A2, 72 h
Method in brief: (§2)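 5000 cells/well exposed for 72 h to dilution series of 100 µM–5 pM, with DMSO as solvent control. MTT 0.5 mg/mL final for 2 h, absorbance at 570/630 nm. Percentage viable cells taken versus DMSO controls; IC50 from dose–response curves, mean of four independent experiments.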

[3] = Growth inhibition of human 518A2 cells after 24 hrs by MTT assay; type: functional, cell-based; details: 518A2, 24 h; method in brief: as §1
HT-29 [4] = assay: Growth inhibition of combretastatin A-4 resistant human HT-29 cells after 72 hrs by MTT assay; type: functional, cell-based; details: HT-29, 72 h; method in brief: as §2
HT-29 [5] = assay: Growth inhibition of combretastatin A-4 resistant human HT-29 cells after 24 hrs by MTT assay; type: functional, cell-based; details: HT-29, 24 h; method in brief: as §1
[6] = Growth inhibition of human KB-V1/Vbl cells after 24 hrs by MTT assay; type: functional; method in brief: as §1
Sus scrofa = organism: Sus scrofa; assay: Inhibition of porcine brain alpha/beta tubulin polymerization at 5 uM measured every 20 sec by microplate reader analysis
[7] = Growth inhibition of human HCT116 cells expressing wild type p53 after 72 hrs by MTT assay; type: functional, cell-based; details: HCT-116, 72 h
Method in brief: (§3)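 HCT-116 cells, p53 wild-type or p53-/-, seeded at 5000/well and treated 72 h with dilution series (100 µM–5 pM) or DMSO. MTT 0.5 mg/mL for 2 h, absorbance at 570/630 nm. Viability relative to DMSO controls; IC50 from dose–response curves, mean of three independent experiments ± S.D.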

[8] = Growth inhibition of p53 null human HCT116 cells after 72 hrs by MTT assay; type: functional, cell-based; details: HCT-116, 72 h; method in brief: as §3
[9] = Growth inhibition of primary chicken fibroblasts after 48 hrs by MTT assay; type: cell-based; details: Gallus gallus, Fibroblast
Method in brief: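 Chicken heart fibroblasts explanted from 10-day-old embryos, seeded at 10,000/well; cardiomyocytes seeded at 20,000/well. Dilution series given for 48 h, DMSO as control. MTT 0.5 mg/mL for 2 h, absorbance at 570/630 nm. Viability versus DMSO controls; IC50 from dose–response curves, mean of three independent experiments.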

HT-29 [10] = assay: Cell cycle arrest in combretastatin A-4 resistant human HT-29 cells assessed as mitotic cells at 5 uM after 24 hrs by propidium iodide/immunostaining method (reference value: 3.1 to 3.2%); type: functional
Method in brief: (§4)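 HT-29 cells (200,000/well) were treated 24 h with 100 nM indole, 5 μM CA-4 or DMSO. Cells were trypsinized, fixed in 4% formaldehyde (20 min, RT) and permeabilized in 90% ice-cold methanol (30 min). They were immunostained with anti-phospho-histone H3 (Ser10) (5 μg/mL, 37 °C, 1 h) plus an AlexaFluor-488 secondary, then stained with PI/RNase (30 min, 37 °C). Flow cytometry of 10,000 single cells assigned G1/S/G2/M.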

HT-29 [11] = assay: Cell cycle arrest in combretastatin A-4 resistant human HT-29 cells assessed as accumulation at G1 phase at 5 uM after 24 hrs by propidium iodide staining-based flow cytometry (reference value: 68.1 +/- 0.3%); type: functional; method in brief: as §4
HT-29 [12] = assay: Cell cycle arrest in combretastatin A-4 resistant human HT-29 cells assessed as accumulation at S phase at 5 uM after 24 hrs by propidium iodide staining-based flow cytometry (reference value: 13.7 +/- 0.3%); type: functional; method in brief: as §4
HT-29 [13] = assay: Cell cycle arrest in combretastatin A-4 resistant human HT-29 cells assessed as accumulation at G2 phase at 5 uM after 24 hrs by propidium iodide staining-based flow cytometry (reference value: 15.6 +/- 0.1%); type: functional; method in brief: as §4
EA.hy 926 [14] = assay: Antivascular activity in human EAhy926 cells assessed as induction of retraction of cells to nodes at 100 nM after 16 hrs by light microscopic analysis; type: functional, cell-based
Method in brief: (§5)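 Ea.hy926 cells (100,000/well) were seeded on Matrigel-coated coverslips and allowed 12 h to form vessel-like networks. Test agent (CA-4 100 nM; indoles 250 nM) or DMSO was then added for 16 h, and networks were documented by light microscopy. Viability was checked by 2 h MTT (0.5 mg/mL) relative to DMSO controls.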

EA.hy 926 [15] = assay: Antivascular activity in human EAhy926 cells assessed as change in cell morphology from stretched to rounded form at 100 nM after 16 hrs by matrigel based tube formation assay; type: functional; method in brief: as §5
EA.hy 926 [16] = assay: Antivascular activity in human EAhy926 cells assessed as disruption of preformed blood vessel lke network at 100 nM after 16 hrs by matrigel based tube formation assay; type: functional, cell-based; method in brief: as §5
[17] = Cytotoxicity against human EAhy926 cells assessed as cell viability at 100 nM after 16 hrs by MTT assay relative to control; type: cell-based, EA.hy 926; details: read-out: Activity
Method in brief: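 Ea.hy926 cells (100,000/well) seeded on Matrigel-coated coverslips and left 12 h to form networks, then exposed to compound for 16 h. Viability was read by 2 h MTT (0.5 mg/mL) and absorbance of the formazan, expressed relative to DMSO controls.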

[18] = Cytotoxicity against fertilized white leghorn chicken embryos in CAM model assessed as lethality at 5 nmol after 24 hrs relative to control; type: organism-based, Gallus gallus; details: in vivo
Method in brief: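 Day-5 fertilized eggs (37 °C, 50-60% humidity) windowed, with 6 mm silicon rings placed on CAM vessels and incubated a further 24 h. Compound diluted to 500 µM in PBS and pipetted inside the ring (10 µL = 5 nmol); DMSO control. Vessel changes documented by stereomicroscopy at 0, 12 and 24 h.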

[19] = Growth inhibition of human MCF7/Topo cells after 72 hrs by MTT assay; type: functional, cell-based
Method in brief: (§6)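 MTT assay: cells seeded at 5000/well (MCF-7/Topo) or 10,000/well (Ea.hy926), then given dilution series (100 µM–5 pM) or DMSO for 72 h. MTT was added at 0.5 mg/mL final for 2 h, formazan dissolved in SDS/acetic acid/DMSO, and absorbance read at 570 nm with 630 nm background. Viability was set relative to DMSO controls, and IC50 taken as the mean of at least three experiments ± S.D.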

[20] = Growth inhibition of human EAhy926 cells after 72 hrs by MTT assay; type: cell-based; details: EA.hy 926, 72 h; method in brief: as §6
[21] = Cell cycle arrest in human 518A2 cells assessed as accumulation at subG1 phase at 200 nM after 24 hrs by propidium iodide staining-based flow cytometry (reference value: 3.8%); type: functional
[22] = Cell cycle arrest in human 518A2 cells assessed as accumulation at G1 phase at 200 nM after 24 hrs by propidium iodide staining-based flow cytometry (reference value: 49.5%); type: functional
[23] = Cell cycle arrest in human 518A2 cells assessed as accumulation at S phase at 200 nM after 24 hrs by propidium iodide staining-based flow cytometry (reference value: 20.4%); type: functional
[24] = Cell cycle arrest in human 518A2 cells assessed as accumulation at G2/M phase at 200 nM after 24 hrs by propidium iodide staining-based flow cytometry (reference value: 26.3%); type: functional
[25] = Cell cycle arrest in human 518A2 cells assessed as apoptotic index ratio at 200 nM after 24 hrs by propidium iodide staining-based flow cytometry relative to control; type: functional
[26] = Cell cycle arrest in human 518A2 cells assessed as G2/M index ratio at 200 nM after 24 hrs by propidium iodide staining-based flow cytometry relative to control; type: functional

IC50 (HT-29 [4])	IC50 (HT-29 [5])	SMILES	IC50 [1]	IC50 [2]	IC50 [3]	IC50 [6]	other results
793 nM	> 1000 nM	CCn1c(Cl)c(Cl)c2cc(-c3c(-c4cc(Br)c(OC)c(OC)c4)ncn3C)ccc21	489 nM	767 nM	> 1000 nM	> 1000 nM	
178 nM	482 nM	CCn1cc(Cl)c2cc(-c3c(-c4cc(I)c(OC)c(OC)c4)ncn3C)ccc21	81.2 nM	168 nM	211 nM	83.2 nM	
116 nM	246 nM	CCn1cc(Cl)c2cc(-c3c(-c4cc(Br)c(OC)c(OC)c4)ncn3C)ccc21	91.3 nM	82 nM	216 nM	48.4 nM	Activity [21]: 7.8%; Activity [22]: 39.7%; Activity [23]: 17.4%; Activity [24]: 35.2%; Ratio [25]: 5.1; Ratio [26]: 1.7
39.7 nM	35.1 nM	COc1cc(-c2ncn(C)c2-c2ccc3c(c2)c(Cl)cn3C)cc(I)c1OC	53.3 nM	35.7 nM	56.7 nM	49.8 nM	
31.4 nM	33.7 nM	COc1cc(-c2ncn(C)c2-c2ccc3c(c2)c(Cl)cn3C)cc(Cl)c1OC	26.9 nM	32.4 nM	174 nM	37.9 nM	
43.4 nM	75.8 nM	CCn1cc(Cl)c2cc(-c3c(-c4cc(OC)c(OC)c(OC)c4)ncn3C)ccc21	30.2 nM	33 nM	739 nM	33.2 nM	
223 nM	903 nM	COc1cc(-c2ncn(C)c2-c2ccc3c(c2)c(Cl)c(Cl)n3C)cc(Br)c1OC	208 nM	223 nM	292 nM	456 nM	

SMILES	IC50 (HT-29 [4])	IC50 (HT-29 [5])	IC50 [1]	IC50 [2]	IC50 [3]	IC50 [6]	other results
COc1ccc(/C=C\c2cc(OC)c(OC)c(OC)c2)cc1O [COMBRETASTATIN A4]	> 5000 nM						inhibition (Sus scrofa): Active; IC50 [7]: 2.6 nM; IC50 [8]: 3.4 nM; IC50 [9]: 5480 nM; Activity (HT-29 [10]): 10.2%; Activity (HT-29 [11]): 51.4%; Activity (HT-29 [12]): 18.6%; Activity (HT-29 [13]): 18.2%; Activity (EA.hy 926 [14]): Active; Activity (EA.hy 926 [15]): Active; Activity (EA.hy 926 [16]): Active; viability at 16 h, 0.1 µM [17]: > 90%; mortality at 24 h [18]: 60%; IC50 [19]: 154 nM; IC50 [20]: 11 nM
